# Compound activity deposited in PubChem BioAssay by The Scripps Research Institute Molecular Screening Center.
# OXTR agonist – agonists of human oxytocin receptor; activation, % at 3 µM; 320,000 tested, 0.32% active; P30559; CHO-OTR cells, Fluo-8 calcium fluorescence; normalized: DMSO 0%, oxytocin 100%;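 active = activation above the mean of all tested compounds plus 3 SD, cutoff set per screening run, cut at about 20% in these data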;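 also: peak over basal fluorescence ratio from a 100 s FLIPR kinetic read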
# Target sequence (P30559 whole entry, looked up): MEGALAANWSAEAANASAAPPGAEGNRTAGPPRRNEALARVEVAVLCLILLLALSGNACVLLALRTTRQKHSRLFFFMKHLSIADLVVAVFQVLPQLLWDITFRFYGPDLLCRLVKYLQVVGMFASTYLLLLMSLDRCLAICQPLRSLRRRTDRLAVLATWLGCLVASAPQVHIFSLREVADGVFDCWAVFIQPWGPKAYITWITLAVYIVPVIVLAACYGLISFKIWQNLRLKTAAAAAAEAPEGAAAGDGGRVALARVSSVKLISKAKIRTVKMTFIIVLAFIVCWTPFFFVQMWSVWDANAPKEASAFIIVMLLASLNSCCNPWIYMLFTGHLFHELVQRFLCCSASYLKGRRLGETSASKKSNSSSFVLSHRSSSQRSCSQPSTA
# OXTR potentiator – potentiators of human oxytocin receptor; activation, % at 3 µM; 320,000 tested, 0.061% active; AID 2445; CHO-OTR cells, Fluo-8 calcium fluorescence, potentiator mode; 0% = oxytocin EC15, 100% = EC100; P30559;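 active = activation above that plate's cutoff, the mean activation of tested compounds plus 3 SD, cut at about 6.6% in these data, passing the limit was not always enough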
#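 Assay system: CHO-OTR cells, human receptor / Also added: oxytocin at about EC15, sub-maximal agonist stimulus / Dosing: single dose, 3.0 µM nominal final compound concentration / Incubation: 6 min pre-incubation, 100 s read / Technique: Fluo-8 calcium dye fluorescence / Read-out: % activation vs EC15 and EC100 oxytocin / Benchmarks: EC15 oxytocin low, 75 nM oxytocin high / Replicates: singlicate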
# V1R ag counter – V1a receptor agonism, counter-screen for OXTR agonists; P37288; CHO-V1R cells, Fluo-8 calcium fluorescence, agonist mode; 0% DMSO, 100% 3 nM vasopressin; activation, % at 3 µM; 320,000 tested, 0.25% active;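 active = activation above the mean activation of all tested compounds plus 3 SD, per screening run, cut at about 20% in these data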;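 also: signal is peak over basal fluorescence ratio across a 100 second FLIPR read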
# TAAR1 ag – agonists of human TAAR1. Q96RJ0. CHO RD-HGA16 TAAR1, Fluo-8 calcium fluorescence; vehicle wells 0%, saturating PEA agonist 100%. activation, % at 3 µM. 360,000 tested, 0.99% active;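 active = activation above the mean activation of all test compounds in the run plus 3 SD, cut at about 38% in these data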
# Target sequence (Q96RJ0 whole entry, looked up): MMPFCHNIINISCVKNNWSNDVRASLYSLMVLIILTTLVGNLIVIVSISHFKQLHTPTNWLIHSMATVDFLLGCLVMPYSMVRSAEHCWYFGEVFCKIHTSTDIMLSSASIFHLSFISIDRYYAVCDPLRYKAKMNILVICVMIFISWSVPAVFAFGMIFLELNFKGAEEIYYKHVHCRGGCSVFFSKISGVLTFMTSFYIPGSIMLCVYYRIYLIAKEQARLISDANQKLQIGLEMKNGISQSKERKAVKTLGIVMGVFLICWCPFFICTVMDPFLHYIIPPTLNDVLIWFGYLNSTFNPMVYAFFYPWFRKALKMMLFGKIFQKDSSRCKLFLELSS
#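 Assay system – CHO-derived RD-HGA16 cells with stable Gα16 and human TAAR1 · Compound dosing – one-point dosing at 3 µM (nominal) · Incubation – 17-24 h seeding, 75 min 37 °C dye, 30 min RT · Measured by – kinetic Fluo-8 calcium fluorescence · Control set – DMSO vehicle as 0%, PEA at EC100 as 100% · Repeats – single well for each compound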
# TAAR1 antagonist – human TAAR1 antagonism. Q96RJ0. CHO RD-HGA16 TAAR1, Fluo-8 calcium fluorescence, antagonist. inhibition, % at 3 µM. 360,000 tested, 1.5% active;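 active = inhibition above a per-plate cutoff, the mean inhibition of test compounds on that plate plus 3 SD, cut at about 49% in these data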
#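 test system = CHO RD-HGA16 cells bearing hTAAR1 | replication = singlicate | controls = DMSO-only wells and EC80 β-PEA-stimulated wells | reagent = EC80 β-phenethylamine stimulus | read-out basis = percent inhibition of PEA-evoked calcium signal, max/basal emission ratio | schedule = seeding 17-24 h prior, 75-min 37 °C, 30-min RT dye loading | signal = kinetic Fluo-8 calcium fluorescence measurement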
# TAAR1 ag conf – confirmation of human TAAR1 agonists; shares compounds with TAAR1 ag; CHO RD-HGA16 TAAR1, Fluo-8 calcium fluorescence; scaled: DMSO 0%, maximal phenethylamine 100%; activation, % at 3 µM; 2,400 tested, 82% active; AID 651783;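 active = activation above a cutoff set at the run's mean compound activation plus 3 SD, cut at about 39% in these data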
# Ga16 nonsel ag – counter-screen for TAAR1 agonists: nonselective agonists in parental cells; 2,400 tested, 50% active; activation, % at 3 µM; shares compounds with TAAR1 ag; CHO-Ga16 parental, Fluo-8 calcium fluorescence; normalized to maximal ATP response, DMSO zero;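 active = activation above the run cutoff, the mean activation over all tested wells plus 3 SD, cut at about 12% in these data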
# TAAR1 desens – human TAAR1 agonist that also desensitizes the receptor; shares compounds with TAAR1 ag; CHO RD-HGA16 hTAAR1, Fluo-8 calcium, beta-PEA response inhibition; inhibition, % at 3 µM; 2,400 tested, 46% active; AID 651951;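 active = inhibition above the run cutoff, the mean inhibition of all test compounds plus 3 SD, cut at about 49% in these data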;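 also: beta-PEA stimulus applied at its EC80; loss of beta-PEA calcium signal after compound pretreatment read as receptor desensitization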
# Ga16 nonsel ant – nonselective Ga16 antagonist in TAAR1 agonist counter-screen | shares compounds with TAAR1 ag | CHO-Ga16 ATP-induced calcium, Fluo-8 fluorescence | inhibition, % at 3 µM | 2,400 tested, 39% active;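 active = inhibition above the plate's mean compound inhibition plus 3 SD, computed per plate, cut at about 22% in these data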
# Hits are given with their value; . = inactive; / = no result given. Compounds with a hit are over-represented: about 2.3% of the library has one in this group of screens.
SMILES,OXTR agonist,OXTR potentiator,V1R ag counter,TAAR1 ag,TAAR1 antagonist,TAAR1 ag conf,Ga16 nonsel ag,TAAR1 desens,Ga16 nonsel ant
C/C(=N\NC(=O)c1nnn(-c2nonc2N)c1-c1cccs1)c1ccc(C)cc1,.,.,.,103,.,104,72,.,.
CN(Cc1ccccc1)C(=O)c1ccc(Nc2nc(C(N)Cc3ccc(C(F)(F)F)cc3)cs2)nc1 (centres undefined),/,/,/,64,75,59,30,63,70
COc1ccc(/C=N/OCC(=O)NC(c2ccccc2)c2ccccc2)c(OC)c1,.,.,.,.,.,/,/,/,/
O=C(NNC(=O)c1ccc(NC(=O)c2ccccc2)cc1)c1ccccc1,.,.,.,61,.,.,.,.,.
Nc1c(NCCC2=CCCCC2)c(=O)[nH]c(=O)n1Cc1ccccc1,.,.,.,55,.,68,.,.,.
C/C(NCCc1ccccc1)=C1/CCOC1=O,/,/,/,91,90,98,.,88,.
Cc1ccc(NS(=O)(=O)c2ccc(C(=O)NCC(c3ccco3)N(C)C)cc2)cc1 (centres undefined),27,.,26,105,54,108,49,65,33
O=Cc1ccc(-n2cccn2)cc1,.,.,.,323,65,.,.,.,.
Cc1ccc(NNC(=O)c2cc(C(C)(C)C)nn2Cc2ccccc2)cc1,.,.,.,.,.,/,/,/,/
Cc1cc(C(=O)CN2C(=O)NC3(CCCc4ccccc43)C2=O)c(C)n1Cc1ccccc1 (centres undefined),.,.,.,.,.,/,/,/,/
CCn1cc(C(=O)O)c(=O)c2cc(F)c(N/N=C/c3ccccc3)cc21,.,.,.,56,70,82,.,85,.
Cc1occc1C(=O)NCCCCc1ccccc1,.,.,.,.,.,/,/,/,/
O=C(Nc1ccc(Cl)cc1)C1C2CCCCC21 (centres undefined),.,.,.,57,59,.,.,.,.
CC1(C(=O)NS(=O)(=O)c2cccc(Cl)c2)CCN1C(=O)c1cccc2ccccc12 (centres undefined),/,/,/,.,.,/,/,/,/
O=C(Nc1ccncc1)Nc1cccc(Cl)c1,.,.,.,59,.,86,16,52,.
CC(=O)Nc1ccc2c(=O)n(-c3ccccc3)sc2c1,/,/,/,83,69,131,51,102,52
COc1ccc(C(=O)NNC(=S)NC(=O)c2cccs2)cc1,.,.,.,103,.,67,40,.,26
COc1cc(C)c(NC(=O)C(=S)NCCc2ccccc2)cc1C,.,.,.,65.9,78.9,91.9,.,85.4,.
CCCOc1ccc(F)cc1-c1cc(C(=O)NCc2ccco2)[nH]n1,/,/,/,.,.,/,/,/,/
O=C(N/N=C/c1c[nH]c2ccc(Br)cc12)C1CC1,.,.,.,.,.,/,/,/,/
Cc1cc(C(=O)CN2C(=O)NC(C)(c3ccc(F)c(F)c3)C2=O)c(C)n1C1CC1 (centres undefined),/,/,/,68,.,84,30,.,.
COc1ccc(/C=C2\CCCc3c2nc2ccccc2c3C(=O)O)cc1OC,.,.,.,/,/,/,/,/,/
COc1cc(C(=O)Nc2ccc(NC(C)=O)cc2)ccc1OCc1ccccc1,.,.,.,.,.,/,/,/,/
Cc1cc(NC2CCCCC2)nc(NCc2ccccc2)n1,.,.,.,67,.,76,52,59,39
Cc1ccccc1-n1c(=O)cc(N2CCc3ccccc3C2)[nH]c1=O,.,.,.,92,54,97,.,80,.
SMILES,OXTR agonist,OXTR potentiator,V1R ag counter,TAAR1 ag,TAAR1 antagonist,TAAR1 ag conf,Ga16 nonsel ag,TAAR1 desens,Ga16 nonsel ant
CCCOc1ccc(C(=O)Nc2ccc(S(=O)(=O)NC3=NCCCCC3)cc2)cc1,.,.,.,.,.,/,/,/,/
CC(CCc1ccccn1)C(=O)c1ccccc1 (centres undefined),/,/,/,.,.,/,/,/,/
Cc1ccc(C(=O)Nc2cccc(C(=O)NCc3ccccc3)c2)o1,.,.,.,.,.,/,/,/,/
CCC1CN(C(=O)N2CCC(C(=O)NCCc3ccccc3)CC2)c2ccccc2O1 (centres undefined),.,.,.,53,58,84,16,83,34
COc1cc(/C=C(\C#N)c2nc3ccc(C)cc3[nH]2)c([N+](=O)[O-])cc1OC,.,.,.,47,.,.,30,.,.
COc1cccc2c(=O)n(CC(=O)Nc3cccc(F)c3)ccc12,.,.,.,61,.,46,40,.,.
CC1CCCC(C)N1S(=O)(=O)c1ccc(Cl)cc1 (centres undefined),.,.,.,.,.,/,/,/,/
FC(F)(F)c1cc(-c2ccco2)nc(NCCc2ccccc2)n1,.,.,.,55,.,83,.,.,.
CCNC(=O)N(C)[C@H]1C[C@H]2c3[nH]c4c(-c5ccc6c(c5)OCO6)cccc4c3CCN2C(=O)[C@H]1[C@H](C)O,/,/,/,.,.,/,/,/,/
CCN(CC)CCNC(=O)c1ccc(NC(=O)c2cccc(S(=O)(=O)N3CCc4ccccc43)c2)cc1,/,/,/,60.3,.,59.5,.,.,.
CCCc1cnc(Nc2nc(C(N)Cc3ccc(C(F)(F)F)cc3)cs2)nc1 (centres undefined),/,/,/,68,.,80,63,54,59
CCOc1ccc(N2C(=O)CC(NCc3ccc(S(N)(=O)=O)cc3)C2=O)cc1 (centres undefined),.,.,.,45,.,.,.,.,.
Cc1nc(N)nc(N/N=C/c2ccccc2)n1,.,.,.,.,.,/,/,/,/
Nc1nonc1-n1nnc(C(=O)N/N=C/c2ccco2)c1-c1ccccc1,.,.,.,100,.,72,47,.,.
CN(CCNC(=O)c1ccc(N2CCCC2=O)cc1)CCc1ccccc1,.,.,.,53,.,62,.,.,.
